Laboratory results from ChEMBL document CHEMBL4020828, “Design and Syntheses of Highly Potent Teixobactin Analogues against Staphylococcus aureus, Methicillin-Resistant Staphylococcus aureus (MRSA), and Vancomycin-Resistant Enterococci (VRE) in Vitro and in Vivo” (J Med Chem, 2018).
≈ marks a conversion by molar mass, not a printed value. Calls of active or inactive are those of the source. The rule behind the calls is not given here.

Tests used:
[1] = Cytotoxicity against human primary HDF assessed as loss of adhered cells at 5 ug/ml after 24 hrs by MTS assay; type: cell-based
Method in brief: (§1)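 A549 lung epithelial cells or primary human dermal fibroblasts exposed 24 h to peptide (15.62–250 µg/ml, dissolved fresh in culture medium). Nocodazole (5 µg/ml in DMSO) served as toxicity control, with 0.1% v/v DMSO as vehicle control. Metabolic activity was read by MTS viability assay. Data are from three independent triplicate experiments, given as mean ± SEM.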

[2] = test system: A549; test: Cytotoxicity against human A549 cells assessed as loss of adhered cells at 5 ug/ml after 24 hrs by MTS assay; type: cell-based; details: a549, 24 h; method in brief: as §1
[3] = test system: Staphylococcus aureus; test: Antibacterial activity against methicillin-resistant Staphylococcus aureus USA300; type: functional
[4] = test system: Staphylococcus epidermidis; test: Antibacterial activity against Staphylococcus epidermidis; type: functional
[5] = test system: Staphylococcus aureus; test: Antibacterial activity against methicillin-sensitive Staphylococcus aureus; type: functional
[6] = Cytotoxicity against human primary HDF assessed as cytoskeleton or nuclear disruption at 15.62 to 250 ug/ml after 24 hrs by rhodamine-phalloidin/Hoechst 33342 staining-based fluorescence microscopic method; type: cell-based
Method in brief: (§2)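 After 24 h peptide exposure, cells were fixed and stained with rhodamine-phalloidin (actin), Alexa Fluor 488 anti-α-tubulin and Hoechst 33342 (nuclei). They were then imaged by automated high-content microscopy. Nocodazole (10 µg/ml) served as toxicity control. Representative images shown at 62.5 µg/ml.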

[7] = Cytotoxicity against human primary HDF assessed as cell viability at 15.62 to 250 ug/ml after 24 hrs by MTS assay relative to control; type: cell-based; details: primary HDF cells, read-out: Activity
Method in brief: (§3)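 Cells exposed 24 h to peptide at 15.62–250 µg/ml, prepared fresh in culture medium from a 500 µg/ml stock. Controls were DMSO (0.1% v/v) or nocodazole (5 µg/ml in DMSO). Metabolic activity was read by MTS viability assay. Mean ± SEM of three independent triplicate experiments.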

[8] = test system: Staphylococcus aureus; test: Bactericidal activity against Staphylococcus aureus ATCC 29213 assessed as log reduction in bacterial load at 0.5 to 1 ug/ml after 8 hrs by time-kill assay; type: functional
[9] = test system: Staphylococcus epidermidis; test: Antibacterial activity against Staphylococcus epidermidis 12228 after 24 hrs; type: functional; details: Staphylococcus epidermidis, 12228, 24 h
[10] = test system: Staphylococcus aureus; test: (§4) Antibacterial activity against Staphylococcus aureus ATCC 29213 infected in C57BL6 mouse cornea assessed as mean corneal thickness at 0.3% administered tropically 2 times on day 1, 4 times on day 2 and 2 times on day 3 starting from 6 hrs post infection measured 24 hrs post last dose by AS-OCT method (reference value: 151.7 +/- 12.7 micrometer); type: functional
Method in brief: (§5)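 Mouse corneal epithelium scratched with a scalpel, then infected with 15 µl of 6×10⁶ CFU/ml S. aureus ATCC 29213. From 6 h p.i., 15 µl of PBS vehicle, 0.3% w/v peptide in PBS or 0.3% moxifloxacin was applied, 8 doses total. Outcomes were slit-lamp examination, AS-OCT corneal thickness and CFU counts of harvested corneas (mean log₁₀ CFU/tissue ± SEM).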

[11] = Cytotoxicity against human A549 cells assessed as cell viability at 15.62 to 250 ug/ml after 24 hrs by MTS assay relative to control; type: cell-based; details: read-out: Activity; method in brief: as §3
[12] = test system: Enterococcus faecalis; test: Antibacterial activity against vancomycin-resistant Enterococcus faecalis isolate 1002 after 24 hrs; type: functional; details: isolate 1002, 24 h
[13] = test system: A549; test: Cytotoxicity against human A549 cells assessed as cytoskeleton or nuclear disruption at 15.62 to 250 ug/ml after 24 hrs by rhodamine-phalloidin/Hoechst 33342 staining-based fluorescence microscopic method; type: cell-based; details: a549, 24 h; method in brief: as §2
[14] = test system: Staphylococcus aureus; test: Antibacterial activity against methicillin-resistant Staphylococcus aureus isolate 1003 after 24 hrs; type: functional; details: isolate 1003, 24 h
[15] = test system: Staphylococcus saprophyticus; test: Antibacterial activity against Staphylococcus saprophyticus ATCC 15305 after 24 hrs; type: functional; details: ATCC 15305, 24 h
[16] = test system: Staphylococcus aureus; test: Antibacterial activity against Staphylococcus aureus ATCC 29213 at 5 to 20 times MIC after 24 hrs; type: functional
[17] = test system: Staphylococcus aureus; test: Antibacterial activity against methicillin-resistant Staphylococcus aureus isolate 42412 after 24 hrs; type: functional; details: isolate 42412, 24 h
[18] = test system: Staphylococcus aureus; test: as §4, with “48” for “24”, “186.2” for “151.7”, “17.5” for “12.7”; type: functional; method in brief: as §5
[19] = test system: Staphylococcus aureus; test: Ratio of MBC to MIC for Staphylococcus aureus 4299; type: functional
[20] = test system: Pseudomonas aeruginosa; test: Antibacterial activity against Pseudomonas aeruginosa after 24 hrs; type: functional
[21] = test system: A549; test: Cytotoxicity against human A549 cells assessed as effect on cell morphology at 15.62 to 250 ug/ml after 24 hrs by rhodamine-phalloidin/Hoechst 33342 staining-based fluorescence microscopic method; details: a549, 24 h; method in brief: as §2
[22] = test system: Staphylococcus aureus; test: Antibacterial activity against methicillin-resistant Staphylococcus aureus ATCC 33591 at 5 to 20 times MIC after 24 hrs; type: functional
[23] = test system: Staphylococcus aureus; test: Bactericidal activity against methicillin-resistant Staphylococcus aureus ATCC 700699 after 24 hrs; type: functional
[24] = test system: Staphylococcus aureus; test: as §4, with “decrease in” for “mean”, “infiltrates” for “thickness”, “48” for “24”, “slit-lamp photography” for “AS-OCT method (reference value: 151.7 +/- 12.7 micrometer)”; type: functional; method in brief: as §5
[25] = test system: Oryctolagus cuniculus; test: Toxicity in New Zealand white rabbit corneal-damage model assessed as effect on wound healing at 0.3% administered 4 times a day tropically for 10 days by fluorescein staining-based slit-lamp biomicroscopy; details: in vivo, topical_or_ocular, 240 h
Method in brief: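 Rabbit cornea circularly debrided, then 50 µl of 0.3% (w/v) peptide applied topically 4 times/day. Vehicle (PBS) served as control, 2 eyes PBS versus 4 eyes treated. Re-epithelialization and wound closure followed over time by fluorescein staining and slit-lamp biomicroscopy.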

[26] = test system: Staphylococcus saprophyticus; test: Antibacterial activity against Staphylococcus saprophyticus ATCC 49453 after 24 hrs; type: functional; details: ATCC 49453, 24 h
[27] = test system: Staphylococcus aureus; test: Bactericidal activity against Staphylococcus aureus 4299 after 24 hrs; type: functional
[28] = test system: Staphylococcus aureus; test: Bactericidal activity against methicillin-resistant Staphylococcus aureus isolate 21455 after 24 hrs; type: functional
[29] = test system: Staphylococcus aureus; test: (§6) Antibacterial activity against Staphylococcus aureus ATCC 29213 infected in C57BL6 mouse cornea assessed as decrease in bacterial load/tissue at 0.3% administered tropically 2 times on day 1, 4 times on day 2 and 2 times on day 3 starting from 6 hrs post infection measured 48 hrs post last dose; type: functional; design: scale not given: the % may be the effect or the level left; method in brief: as §5
[30] = test system: Staphylococcus aureus; test: Antibacterial activity against Staphylococcus aureus ATCC 29213 after 24 hrs; type: functional; details: ATCC 29213, 24 h
[31] = test system: Enterococcus faecalis; test: Antibacterial activity against vancomycin-resistant Enterococcus faecalis isolate 1001 after 24 hrs; type: functional; details: isolate 1001, 24 h
[32] = test system: Bacillus cereus; test: Antibacterial activity against Bacillus cereus ATCC 11788 after 24 hrs; type: functional; details: ATCC 11788, 24 h
[33] = test system: Staphylococcus aureus; test: as §6, with “conjunctival chemosis” for “bacterial load/tissue”, “dose by slit-lamp photography” for “dose”; type: functional; method in brief: as §5
[34] = test system: Bacillus subtilis (Bacillus subtilis); test: Antibacterial activity against Bacillus subtilis ATCC 6633 after 24 hrs; details: ATCC 6633, 24 h
[35] = test system: Staphylococcus saprophyticus; test: Antibacterial activity against Staphylococcus saprophyticus ATCC BAA 750 after 24 hrs; type: functional; details: ATCC BAA 750, 24 h
[36] = test system: Staphylococcus aureus; test: Antibacterial activity against methicillin-resistant Staphylococcus aureus isolate 21455 after 24 hrs; type: functional; details: isolate 21455, 24 h
[37] = test system: Staphylococcus saprophyticus; test: Antibacterial activity against Staphylococcus saprophyticus ATCC 49907 after 24 hrs; type: functional; details: ATCC 49907, 24 h
[38] = test system: Enterococcus faecalis; test: Antibacterial activity against vancomycin-resistant Enterococcus faecalis isolate 1004 after 24 hrs; type: functional; details: isolate 1004, 24 h
[39] = test system: Enterococcus faecalis; test: Antibacterial activity against vancomycin-resistant Enterococcus faecalis ATCC 29212 after 24 hrs; type: functional; details: ATCC 29212, 24 h
[40] = test system: Staphylococcus aureus; test: Antibacterial activity against methicillin-resistant Staphylococcus aureus ATCC 700699 after 24 hrs; type: functional; details: ATCC 700699, 24 h
[41] = test system: Staphylococcus aureus; test: Bactericidal activity against Staphylococcus aureus ATCC 29213 after 24 hrs; type: functional
[42] = Cytotoxicity against human primary HDF assessed as effect on cell morphology at 15.62 to 250 ug/ml after 24 hrs by rhodamine-phalloidin/Hoechst 33342 staining-based fluorescence microscopic method; method in brief: as §2
[43] = test system: Staphylococcus aureus; test: Ratio of MBC to MIC for Staphylococcus aureus ATCC 29213; type: functional
[44] = test system: Staphylococcus aureus; test: Antibacterial activity against methicillin-resistant Staphylococcus aureus ATCC 33591 after 24 hrs; type: functional; details: ATCC 33591, 24 h
[45] = test system: Enterococcus faecalis; test: Antibacterial activity against vancomycin-resistant Enterococcus faecalis isolate 1008 after 24 hrs; type: functional; details: isolate 1008, 24 h
[46] = test system: Enterococcus faecalis; test: Antibacterial activity against vancomycin-resistant Enterococcus faecalis ATCC 700802 after 24 hrs; type: functional; details: ATCC 700802, 24 h

COC(=O)Nc1nc2ccc(C(=O)c3cccs3)cc2[nH]1 [NOCODAZOLE]
Activity [1]: Toxic | Activity [2]: Toxic

CC[C@@H](C)[C@@H](NC(=O)[C@@H](CCC(N)=O)NC(=O)[C@H](CO)NC(=O)[C@@H](NC(=O)[C@@H](Cc1ccccc1)NC)[C@@H](C)CC)C(=O)N[C@H](C(=O)N[C@@H](CO)C(=O)N[C@H]1C(=O)N[C@@H](C)C(=O)N[C@@H](CCCCNC(=N)N)C(=O)N[C@@H]([C@@H](C)CC)C(=O)O[C@H]1C)[C@@H](C)CC
MIC [3]: 2 µg/mL (≈ 1.59 µM) | MIC [4]: 1 µg/mL (≈ 0.795 µM) | MIC [5]: 1 µg/mL (≈ 0.795 µM)

CC[C@@H](C)[C@@H](NC(=O)[C@@H](CCCNC(=N)N)NC(=O)[C@H](CO)NC(=O)[C@@H](NC(=O)[C@@H](Cc1ccccc1)NC)[C@@H](C)CC)C(=O)N[C@H](C(=O)N[C@@H](CO)C(=O)N[C@H]1C(=O)N[C@@H](C)C(=O)N[C@@H](CC(C)C)C(=O)N[C@@H]([C@@H](C)CC)C(=O)O[C@H]1C)[C@@H](C)CC
Activity [6]: Non-Toxic | viability at 24 h [7]: ≥ 80% | Activity [8]: >=2 deltalog10CFU/ml | MIC [9]: < 0.0625 µg/mL | Activity [10]: 92.3 um | viability at 24 h [11]: ≥ 80% | MIC [12]: 1 µg/mL (≈ 0.813 µM) | Activity [13]: Non-Toxic | MIC [14]: 0.5 µg/mL (≈ 0.407 µM) | MIC [15]: < 0.0625 µg/mL | Activity [16]: Active | MIC [17]: 0.0313 µg/mL (≈ 0.0255 µM) | Activity [18]: 121.7 um | Ratio [19]: <4 | Activity [20]: inactive | Activity [21]: Non-Toxic | Activity [22]: Active | Activity [23]: Active | Activity [24]: Active | Activity [25]: Non-Toxic | MIC [26]: < 0.0625 µg/mL | Activity [27]: Active | Activity [28]: Active | Activity [29]: >99% | MIC [30]: < 0.0625 µg/mL | MIC [31]: 0.5 µg/mL (≈ 0.407 µM) | MIC [32]: 0.5 µg/mL (≈ 0.407 µM) | Activity [33]: Active | MIC [34]: 0.125 µg/mL (≈ 0.102 µM) | MIC [35]: < 0.0625 µg/mL | MIC [36]: 0.0313 µg/mL (≈ 0.0255 µM) | MIC [37]: < 0.0625 µg/mL | MIC [38]: 0.25 µg/mL (≈ 0.203 µM) | MIC [39]: 0.5 µg/mL (≈ 0.407 µM) | MIC [40]: 0.25 µg/mL (≈ 0.203 µM) | Activity [41]: Active | Activity [42]: Non-Toxic | Ratio [43]: <4 | MIC [44]: 0.125 µg/mL (≈ 0.102 µM) | MIC [45]: 0.5 µg/mL (≈ 0.407 µM) | MIC [46]: 0.5 µg/mL (≈ 0.407 µM)
